Laboratory results as given in ChEMBL document CHEMBL1135717, “Minor groove DNA binders as antimicrobial agents. 1. Pyrrole tetraamides are potent antibacterials against vancomycin resistant Enterococci [corrected] and methicillin resistant Staphylococcus aureus” (J Med Chem, 2002).
Values after ≈ are worked out from the molar mass of the structure shown.

Experiments:
[1] = Toxicity assessed in human T-cells using a colorimetric cell proliferation assay.; assay type: cell-based
How it was run: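 CCRF-CEM human leukemia T-cells in RPMI-1640 with 10% FBS and gentamicin 0.1 mg/mL, seeded at 4 × 10^4 cells/well. Compound added at start at 50, 25, 12.5 and 6.3 μM. WST-1 cleavage read by absorbance at 440 nm at 24, 48 and 72 h. Value reported as lowest % of no-compound control, typically 72 h at 50 μM. At least triplicate.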

Enterococcus [2] = experiment: In vitro antimicrobial activity against Vancomycin resistant enterococcus strain UCD-3; assay type: functional
How it was run: (§1)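 Broth microdilution MIC per NCCLS M7-A4. Compounds dissolved fresh in DMSO as 10 mM stock, then diluted in BHI medium for VRE (BM4147, UCD3) or Mueller-Hinton medium for MRSA. Seven 1:2 serial dilutions gave test concentrations of 45.5 to 0.7 μM. MIC read by visual inspection of wells after 2 days.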

Enterococcus [3] = experiment: In vitro antimicrobial activity against Vancomycin resistant enterococcus strain BM4147; assay type: functional; how it was run: as §1
Nucleic Acid [4] = experiment: DNA binding measured as Changes in the DNA melting temperature of an AT-rich dodecamer (CGATTATTAAGC) (GCTTAATAATCG) upon binding of an equimolar amount of compound; assay type: nucleic-acid assay
How it was run: (§2)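 Melting monitored by UV absorbance at 260 nm in 10 mM HEPES pH 7.2, 0.1 mM EDTA, 50 mM NaCl. 12-bp AT-rich oligo at 5 μM mixed with compound at equimolar ratio. Temperature ramped 15 to 95 °C at 0.2 °C/min. Tm by derivative method, checked by hyperchromicity. ΔTm is Tm with compound minus Tm without. At least duplicate.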

Staphylococcus aureus = experiment: In vitro antimicrobial activity against Methicillin resistant Staphylococcus aureus; assay type: functional; how it was run: as §1
Nucleic Acid [5] = experiment: Changes in the DNA melting temperature of an AT-rich dodecamer (CGATTATTAAGC) (GCTTAATAATCG) upon binding of an equimolar amount of compound; assay type: nucleic-acid assay; how it was run: as §2

## N=C(N)CCNC(=O)c1cc(NC(=O)c2ccc(C(=O)Nc3cc(C(=O)NCCC(=N)N)n(CC4CC4)c3)c([N+](=O)[O-])c2)cn1CC1CC1
[1]
  NCC: 87%
Enterococcus [2]
  MIC: 2.8 µM (≈ 1.89 µg/mL)
Enterococcus [3]
  MIC: 2.8 µM (≈ 1.89 µg/mL)
Nucleic Acid [4]
  ΔTm: 28 °C
Staphylococcus aureus
  MIC: 1.4 µM (≈ 0.943 µg/mL)

## N=C(N)CCNC(=O)c1cc(NC(=O)c2ccc(C(=O)Nc3cc(C(=O)NCCC(=N)N)n(CC4CC4)c3)s2)cn1CC1CC1
[1]
  NCC: 65%
Enterococcus [2]
  MIC: 2.8 µM (≈ 1.78 µg/mL)
Enterococcus [3]
  MIC: 1.4 µM (≈ 0.889 µg/mL)
Nucleic Acid [4]
  ΔTm: 27 °C
Staphylococcus aureus
  MIC: 1.4 µM (≈ 0.889 µg/mL)

## N=C(N)CCNC(=O)c1cc(NC(=O)c2cnc(C(=O)Nc3cc(C(=O)NCCC(=N)N)n(CC4CC4)c3)cn2)cn1CC1CC1
[1]
  NCC: 90%
Enterococcus [2]
  MIC: 5.7 µM (≈ 3.6 µg/mL)
Enterococcus [3]
  MIC: 2.8 µM (≈ 1.77 µg/mL)
Nucleic Acid [4]
  ΔTm: 23 °C
Staphylococcus aureus
  MIC: 2.8 µM (≈ 1.77 µg/mL)

## CC(C)CCn1cc(NC(=O)CCCCC(=O)Nc2cc(C(=O)NCCC(=N)N)n(CCC(C)C)c2)cc1C(=O)NCCC(=N)N
[1]
  NCC: 87%
Enterococcus [2]
  MIC: > 45.5 µM
Enterococcus [3]
  MIC: > 45.5 µM
Nucleic Acid [4]
  ΔTm: 10 °C
Staphylococcus aureus
  MIC: > 45.5 µM

## CC(C)CCn1cc(NC(=O)C2CCC(C(=O)Nc3cc(C(=O)NCCC(=N)N)n(CCC(C)C)c3)CC2)cc1C(=O)NCCC(=N)N (stereo not given)
[1]
  NCC: 88%
Enterococcus [2]
  MIC: > 45.5 µM
Enterococcus [3]
  MIC: > 45.5 µM
Nucleic Acid [4]
  ΔTm: 11 °C
Staphylococcus aureus
  MIC: 11.4 µM (≈ 7.6 µg/mL)

## Cn1cc(NC(=O)c2cc(NC(=O)c3cc(NC=O)cn3C)cn2C)cc1C(=O)NCCC(=N)N [STALLIMYCIN]
[1]
  NCC: 79%
Nucleic Acid [5]
  ΔTm: 26
Enterococcus [2]
  MIC: > 45.5 µM
Enterococcus [3]
  MIC: > 45.5 µM
Staphylococcus aureus
  MIC: > 45.5 µM

## CNC(=N)CCNC(=O)c1cc(NC(=O)c2ccc(C(=O)Nc3cc(C(=O)NCCC(=N)NC)n(CCC(C)C)c3)cc2)cn1CCC(C)C
[1]
  NCC: 78%

## C/N=C(\N)CCNC(=O)c1cc(NC(=O)c2ccc(C(=O)Nc3cc(C(=O)NCC/C(N)=N/C)n(CCC(C)C)c3)cc2)cn1CCC(C)C
Enterococcus [2]
  MIC: 1.4 µM (≈ 0.964 µg/mL)
Enterococcus [3]
  MIC: 1.4 µM (≈ 0.964 µg/mL)
Nucleic Acid [4]
  ΔTm: 28 °C
Staphylococcus aureus
  MIC: 0.7 µM (≈ 0.482 µg/mL)

## CC(C)CCn1cc(NC(=O)C2=CC=C(C(=O)Nc3cc(C(=O)NCCC(=N)N)n(CCC(C)C)c3)CC2)cc1C(=O)NCCC(=N)N
[1]
  NCC: 23%
Enterococcus [2]
  MIC: 1.4 µM (≈ 0.928 µg/mL)
Enterococcus [3]
  MIC: 1.4 µM (≈ 0.928 µg/mL)
Nucleic Acid [4]
  ΔTm: 26 °C
Staphylococcus aureus
  MIC: 0.7 µM (≈ 0.464 µg/mL)

## N=C(N)CCNC(=O)c1cc(NC(=O)c2ccc(C(=O)Nc3cc(C(=O)NCCC(=N)N)n(CC4CC4)c3)nc2)cn1CC1CC1
[1]
  NCC: 82%
Enterococcus [2]
  MIC: 2.8 µM (≈ 1.76 µg/mL)
Enterococcus [3]
  MIC: 1.4 µM (≈ 0.882 µg/mL)
Nucleic Acid [4]
  ΔTm: 27 °C
Staphylococcus aureus
  MIC: 1.4 µM (≈ 0.882 µg/mL)

## CC(C)CCn1cc(NC(=O)c2ccc3cc(C(=O)Nc4cc(C(=O)NCCC(=N)N)n(CCC(C)C)c4)ccc3c2)cc1C(=O)NCCC(=N)N
[1]
  NCC: 0%
Enterococcus [2]
  MIC: > 45.5 µM
Enterococcus [3]
  MIC: > 45.5 µM
Nucleic Acid [4]
  ΔTm: 24 °C
Staphylococcus aureus
  MIC: > 45.5 µM

## CC(C)CCn1cc(NC(=O)c2ccc(C(=O)Nc3cc(C(=O)NCCC(=N)N)n(CCC(C)C)c3)cc2)cc1C(=O)NCCC(=N)N
[1]
  NCC: 4%
Nucleic Acid [5]
  ΔTm: 28
Enterococcus [2]
  MIC: 0.7 µM (≈ 0.463 µg/mL)
Enterococcus [3]
  MIC: 0.7 µM (≈ 0.463 µg/mL)
Staphylococcus aureus
  MIC: 1.4 µM (≈ 0.925 µg/mL)

## CC(C)CCn1cc(NC(=O)c2ccc(C(=O)Nc3cc(C(=O)NCCC4=NCCCN4)n(CCC(C)C)c3)cc2)cc1C(=O)NCCC1=NCCCN1
[1]
  NCC: 51%
Enterococcus [2]
  MIC: 0.7 µM (≈ 0.519 µg/mL)
Enterococcus [3]
  MIC: 0.7 µM (≈ 0.519 µg/mL)
Nucleic Acid [4]
  ΔTm: 28 °C
Staphylococcus aureus
  MIC: 0.7 µM (≈ 0.519 µg/mL)

## CCCn1cc(NC(=O)c2ccc(C(=O)Nc3cc(C(=O)NCCC(=N)N)n(CCC)c3)cc2)cc1C(=O)NCCC(=N)N
[1]
  NCC: 61%
Nucleic Acid [5]
  ΔTm: 29
Enterococcus [2]
  MIC: 5.6 µM (≈ 3.39 µg/mL)
Enterococcus [3]
  MIC: 5.6 µM (≈ 3.39 µg/mL)
Staphylococcus aureus
  MIC: 11.1 µM (≈ 6.71 µg/mL)

## CC(C)CCn1cc(NC(=O)c2cnc(C(=O)Nc3cc(C(=O)NCCC(=N)N)n(CCC(C)C)c3)cn2)cc1C(=O)NCCC(=N)N
[1]
  NCC: 32%
Enterococcus [2]
  MIC: 2.8 µM (≈ 1.86 µg/mL)
Enterococcus [3]
  MIC: 2.8 µM (≈ 1.86 µg/mL)
Nucleic Acid [4]
  ΔTm: 20 °C
Staphylococcus aureus
  MIC: 2.8 µM (≈ 1.86 µg/mL)

## CC(C)CCn1cc(NC(=O)c2ccc(C(=O)Nc3cc(C(=O)NCCN)n(CCC(C)C)c3)cc2)cc1C(=O)NCCN
[1]
  NCC: 24%
Enterococcus [2]
  MIC: 11.4 µM (≈ 6.92 µg/mL)
Enterococcus [3]
  MIC: 11.4 µM (≈ 6.92 µg/mL)
Nucleic Acid [4]
  ΔTm: 20 °C
Staphylococcus aureus
  MIC: 2.8 µM (≈ 1.7 µg/mL)
